Screens as filed in PubChem BioAssay.
NPY-Y2 antag = NPY-Y2 receptor antagonists, primary screen, cell-based. Neuropeptide Y receptor type 2 (Homo sapiens), P49146. NPY-Y2 expressing cells, antagonist mode. inhibition, % at 2.7 µM. actives 0.99% (n = 140,000). AID 793, 2007; in the data active = inhibition above about 17%
Target sequence (P49146 whole entry, looked up): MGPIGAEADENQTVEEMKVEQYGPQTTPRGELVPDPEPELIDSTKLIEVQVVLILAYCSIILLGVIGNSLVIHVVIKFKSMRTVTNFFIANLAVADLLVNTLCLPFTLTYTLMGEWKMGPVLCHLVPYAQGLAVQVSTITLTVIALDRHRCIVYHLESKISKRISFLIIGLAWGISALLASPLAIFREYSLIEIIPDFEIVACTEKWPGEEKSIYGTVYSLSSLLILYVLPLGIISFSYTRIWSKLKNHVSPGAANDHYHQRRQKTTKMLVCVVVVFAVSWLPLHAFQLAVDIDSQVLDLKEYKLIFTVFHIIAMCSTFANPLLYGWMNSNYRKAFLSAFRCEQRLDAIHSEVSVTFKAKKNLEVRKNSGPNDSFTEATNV
NPY-Y1 antag = NPY-Y1 receptor antagonists, primary screen, cell-based; HEK293-CNG Y1 cells, membrane potential fluorescence; NPY at EC95, then isoproterenol; inhibition, % at 3.6 µM; actives 1% (n = 200,000);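 active = inhibition above the campaign mean inhibition of all tested compounds plus 3 SD, cut at about 20% in these data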
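Material: HEK293 Y1/CNG channel cell line | Also added: NPY (25 nM), isoproterenol (1 µM), Ro 20-1724 (25 µM) | Compound: One concentration, 3.6 µM, in 0.4% DMSO | Schedule: 3 h dye uptake, 1 h room-temperature compound, 45 min post-isoproterenol | Signal: Membrane-potential fluorescent dye readout | Read-out: % inhibition of NPY effect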
NPY2 pot ag = NPY-Y2 potentiators or agonists, primary screen, cell-based. activation, % at 3.6 µM. actives 0.45% (n = 220,000). cells expressing NPY-Y2, potentiator/agonist read-out. AID 1359, 2008; in the data active = activation above about 27%;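 also: cells stimulated with NPY near EC25 plus isoproterenol at EC100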
NPY1 pot ag = NPY-Y1 receptor potentiators or agonists, primary screen, cell-based. NPY-Y1 expressing cells, potentiator/agonist activation. AID 1304, 2008. Neuropeptide Y receptor type 1 (Homo sapiens), P25929. activation, % at 3.6 µM. actives 0.37% (n = 220,000); in the data active = activation above about 33%, passing the limit was not always enough;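 also: cells stimulated with NPY at EC10 then isoproterenol at EC100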
NPY-Y2 confirm = NPY-Y2 potentiators or agonists, confirmation, cell-based; shares compounds with NPY2 pot ag; cell-based NPY-Y2 potentiator/agonist assay; activation, % at 3.6 µM; actives 20% (n = 450); AID 1539, 2009; in the data active = activation above about 33%
NPY-Y1 potentiator = NPY-Y1 potentiators or agonists, counter-screen for NPY-Y2 potentiator project, cell-based, fluorescence. Y1 HEK293-CNG cells, membrane potential fluorescence. actives 20% (n = 450). AID 1651, 2009. shares compounds with NPY2 pot ag. activation, % at 3.6 µM; in the data active = activation above about 45%;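 also: cells stimulated with submaximal NPY then isoproterenol with phosphodiesterase inhibitor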
NPY-Y1 agonist 2 = NPY-Y1 direct agonists, selectivity assay for NPY-Y2 potentiator project, cell-based, fluorescence; AID 1702, 2009; shares compounds with NPY2 pot ag; HEK293 Y1-CNGC, membrane potential fluorescence, agonism; actives 37% (n = 450); activation, % at 3.6 µM;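 active = activation above the mean of DMSO-only control wells plus 3 SD, cut at about 18% in these data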;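 also: cells stimulated with 1 µM isoproterenol plus the PDE inhibitor Ro 20-1724; Y1 agonists lower the membrane potential dye signal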
CNGC inh = CNGC cAMP sensor activity inhibitors, counter-screen for NPY-Y2 potentiator project, cell-based, HEK293-CNG parental, membrane potential fluorescence; shares compounds with NPY2 pot ag; inhibition, % at 3.6 µM; actives 32% (n = 450); AID 1703, 2009; isoproterenol cAMP;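 active = inhibition above the control-well mean plus 3 SD of those wells, cut at about 22% in these data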
NPY-Y2 ag 2 = NPY-Y2 direct agonists, counter-screen for NPY-Y2 potentiator project, cell-based, fluorescence | activation, % at 3.6 µM | HEK293 Y2/CNGC cells, membrane potential fluorescence, agonist mode | actives 56% (n = 450) | shares compounds with NPY2 pot ag;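 active = activation above the mean of solvent-only control wells plus 3 SD, cut at about 10% in these data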;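 also: cells stimulated by isoproterenol with no NPY added so direct agonism is tested; agonism lowers probe fluorescence through less cAMP and CNG channel opening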
Hits are given with their value; - = inactive; . = no result shown. Shown are actives, neighbours in structure and some others; about 1.8% of the full set was active somewhere.

SMILES	NPY-Y2 antag	NPY-Y1 antag	NPY2 pot ag	NPY1 pot ag	NPY-Y2 confirm	NPY-Y1 potentiator	NPY-Y1 agonist 2	CNGC inh	NPY-Y2 ag 2
Cc1[nH]c2ccccc2c1/C=N/NC(=O)c1cccc(S(=O)(=O)Nc2cccc(C(F)(F)F)c2)c1	.	-	42	-	41	60	46	35	40
CCOC(=O)c1[nH]c2ccc(F)cc2c1NC(=O)CN1CCN(C/C=C/c2ccccc2)CC1	-	-	38	-	67	90	68	71	53
COc1cccc(C2NC(=O)NC(C)=C2C(=O)Nc2ccc(C)cc2)c1 (stereo not given)	-	-	-	-	.	.	.	.	.
CCOc1ccc(NC(=S)C(C#N)=C2N(C)c3ccccc3N2C)cc1	.	-	-	-	.	.	.	.	.
Cc1ccc(/C=N/NC(=O)CNC(=O)c2ccc(S(=O)(=O)N3CCCC3)cc2)o1	.	-	84	-	-	-	-	-	-
CCn1c2ccccc2c2cc(NC(=O)CN(C)CC(=O)Nc3ccc(N4CCOCC4)cc3)ccc21	.	-	27	-	-	-	-	-	18
CCNc1nc2ccccc2[nH]1	-	-	-	-	.	.	.	.	.
O=C(Nc1ccc(F)cc1)NC1CCCCC1	-	-	99	-	-	-	-	-	-
C=CCc1ccccc1OCC(O)CN1CCN(c2ccc(C)cc2)CC1 (stereo not given)	-	-	44	-	-	-	55	-	47
CC(=O)N1CC(=O)N=C1SCC(=O)Nc1nc(C)c(-c2ccccc2)s1	.	-	37	-	-	-	41	40	28
NC(=O)/C(=C/c1cccnc1)NC(=O)c1ccccc1	.	.	-	-	.	.	.	.	.
COc1ccc(N2CCN(c3oc(Cc4ccccc4)nc3C#N)CC2)cc1	-	-	-	-	.	.	.	.	.
CNC[C@H](O)c1ccc(O)c(O)c1	-	-	60	-	59	48	71	58	49
O=C(Nc1ccc(OCC(F)(F)C(F)F)c(C(F)(F)F)c1)c1ccccc1O	-	-	61	-	-	-	-	-	-
CCC(C)c1ccc2oc(-c3ccc(NC(=O)c4ncn[nH]4)cc3)nc2c1 (stereo not given)	-	-	35	-	-	-	-	-	-
COC(=O)c1c(C)[nH]c(C)c1-c1ccccc1Cl	-	-	-	-	.	.	.	.	.
C#CCOCCOCCOCCNc1nc(N2CCN(C(=O)[C@H](CCCCN)n3cc([C@@H](N)CO)nn3)CC2)nc(N2CCN(C(=O)[C@H](Cc3cc4ccccc4[nH]3)n3cc([C@@H](N)CC(C)C)nn3)CC2)n1	.	-	-	-	.	.	.	.	.
c1ccc2c(Nc3ccc4c(c3)OCCO4)c3c(nc2c1)CCC3	.	-	-	-	.	.	.	.	.
CC(=O)c1c(N2CCOCC2)nc2ccc(Cl)cc2c1-c1ccccc1	.	.	-	-	.	.	.	.	.
C=CCc1ccccc1OCC(O)CN1CCN(C(=O)OCC)CC1 (stereo not given)	-	-	35	-	-	-	20	-	-
O=C(NCc1cccc(Cl)c1)c1cc(COc2ccc3ncccc3c2)on1	.	-	37	-	-	-	-	-	-
CC(=O)Nc1ccc(S(=O)(=O)N2CCC(n3cnc4cc(F)ccc43)CC2)cc1	-	-	35	-	-	-	-	-	-
Cc1ccc(NS(=O)(=O)c2cc([N+](=O)[O-])ccc2NNC(=S)Nc2cccc(Cl)c2)c(C)c1	-	-	31	-	76	97	79	62	75
COC(=O)c1ccc(NC(=O)CSc2nnc(C(C)NC(=O)c3ccccc3Cl)n2C)cc1 (stereo not given)	-	-	37	-	-	-	-	-	28
Cc1nn(C(=O)c2nn(C)cc2[N+](=O)[O-])c(C)c1Br	.	-	-	-	.	.	.	.	.
SMILES	NPY-Y2 antag	NPY-Y1 antag	NPY2 pot ag	NPY1 pot ag	NPY-Y2 confirm	NPY-Y1 potentiator	NPY-Y1 agonist 2	CNGC inh	NPY-Y2 ag 2
O=C(Oc1ccccc1)c1ccc2c(c1)C(=O)N(Cc1ccncc1)C2=O	.	.	-	-	.	.	.	.	.
O=S(=O)(c1ccc(NC(=S)NCc2ccncc2)cc1)N1CCCCC1	.	.	-	-	.	.	.	.	.
C/C=C/C(=O)N1c2ccc(C)cc2C(C)=CC1(C)C	.	.	97	-	-	-	-	-	-
CC(C)NC(=O)c1onc(CSc2ccc(Cl)cc2)c1C(=O)O	-	-	-	-	.	.	.	.	.
O=C1C(Nc2ccccc2)=C/C(=N/S(=O)(=O)c2cccs2)c2ccccc21	-	-	48	-	68	74	60	53	67
COC(=O)c1ccc(CSc2nc3ccccc3c(=O)n2-c2ccc(OC)c(OC)c2)o1	-	-	-	-	.	.	.	.	.
Oc1ccccc1-c1nc(NCC2CCCO2)c2ccccc2n1 (stereo not given)	-	-	41	-	37	-	-	24	19
CC(=O)c1ccc(NC(=O)COC(=O)c2ccccc2N=Nc2ccc(N(C)C)cc2)cc1	-	-	44	-	48	62	50	44	41
O=C(COC(=O)c1cc(NS(=O)(=O)c2cccs2)ccc1O)Nc1ccccc1	.	.	-	-	.	.	.	.	.
COC(/C=C/Nc1ccc(Cl)cc1)=C(C#N)C#N	.	-	-	-	.	.	.	.	.
Clc1ccc(-c2nc(N3CCCCC3)nc3ccccc23)cc1	-	-	-	-	.	.	.	.	.
CCc1c(C)c(C#N)c2nc3ccccc3n2c1N(C)C	-	-	101	-	-	-	-	-	-
COc1ccc(-c2nc3cnccn3c2Nc2ccc(C)cc2)cc1	-	-	29	-	47	-	29	27	52
CN1CCN(S(=O)(=O)c2ccc(Oc3ccc(F)c(Cl)c3)nc2)CC1	.	-	96	-	-	-	-	-	-
[O-]/[N+](=C\c1ccncc1)c1ccc(Br)cc1	-	-	57	-	-	-	20	-	-
CN(C)C(=O)CSc1nnc(-c2ccc(F)cc2)c2ccccc12	.	.	-	-	.	.	.	.	.
CCn1c(C2CCN(S(=O)(=O)c3ccc(OC)cc3)CC2)n[nH]c1=S	.	-	-	-	.	.	.	.	.
COc1cccc(NC(=O)CSc2nc3ccsc3c(=O)n2-c2ccc(C(=O)O)cc2)c1	.	-	-	-	.	.	.	.	.
Cc1cccc(C)c1OCC(O)CNC(C)(C)C (stereo not given)	-	-	41	-	-	-	-	-	13
